# Screens from PubChem.
# IDE act: human IDE activators in live cells, primary screen, fluorescence polarization, HEK cells, FAbeta-B substrate; Insulin-degrading enzyme (Homo sapiens), P14735; FAbeta-B cleavage; 0% vehicle, 100% cell-free pure enzyme wells; activation, % at 5.96 µM; 0.073% of 340,000 active;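 active means activation above the mean of all tested compounds plus 3 SD, set per screening campaign, cut at about 17% in these data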
# TRPML3 agonist: human TRPML3 channel agonists, primary screen, cell-based, HEK293 TRPML3-YFP, Fluo-8 calcium fluorescence, 3 µM; Mucolipin-3 (Homo sapiens), Q8TDD5; 100% = the carbachol control signal; activation, % at 3 µM; 0.29% of 220,000 active;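 active means activation above its plate's cutoff, the mean activation of the plate's test wells plus 3 SD, cut at about 12% in these data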
#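 Test system – HEK293 line with stable expression of human TRPML3-YFP channel · Control set – carbachol 87 µM final as high control (100%), DMSO as low control (0%) · Signal – Fluo-8 calcium dye fluorescence, ex 470-495, em 515-575 nm · Incubation – 1-h 37 °C dye load, 5-s basal, 120-s post-compound reads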
# IDE cell inh: human IDE inhibitors in live cells, primary screen, fluorescence polarization, HEK cells, FAbetaB substrate | Insulin-degrading enzyme (Homo sapiens), P14735 | inhibition, % at 5.59 µM | FAbetaB cleavage | 0.41% of 320,000 active;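 active means percent inhibition above the average of all tested compounds plus 3 SD, set per screening campaign, cut at about 16% in these data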;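 further: IDE supplied by intact live HEK cells; FP after avidin binding of uncleaved biotin substrate so inhibition keeps polarization high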
# TRPN1 ag: zebrafish TRPN1 channel agonists, primary screen, cell-based, HEK293, calcium fluorescence | transient receptor potential cation channel N1 (TRPN1/NompC), Danio rerio | HEK293 zebrafish TRPN1-YFP, Fluo-8 calcium fluorescence; 100% = response to 87 µM carbachol | 0.18% of 220,000 active | activation, % at 3 µM;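 active means activation above its plate's cutoff, the mean activation of test wells on that plate plus 3 SD, cut at about 19% in these data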
#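 System: zebrafish TRPN1-YFP in HEK293 cells / Dosing: 3 µM single point / Timing: dye loading 1 h at 37 °C, then 30 min room temperature / Signal: Fluo-8 calcium fluorescence, excitation 470-495 nm, emission 515-575 nm / Read-out basis: percent activation from peak over basal fluorescence ratio, control-normalized / Control set: high carbachol 87 µM, low DMSO alone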
# IDE cell inh cf: human IDE inhibitors in live cells, confirmation, fluorescence polarization, HEK cells, FAbetaB substrate. shares compounds with IDE cell inh. FAbetaB cleavage. inhibition, % at 5.59 µM. 51% of 1,200 active. AID 435028, 2010;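 active means mean inhibition across triplicate wells above the cutoff set by the earlier primary insulin-degrading enzyme screen, cut at about 16% in these data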
# HEK cytotox: cytotoxicity in HEK cells, cytotoxicity control for IDE inhibitor project, cell-based, luminescence; shares compounds with IDE cell inh; 28% of 1,200 active; HEK293 cytotoxicity, ATP luminescence; AID 449730, 2010; inhibition, % at 5.59 µM; in the data active means inhibition above about 22%
# A number is an active result; - = inactive; . = not tested or not shown. An excerpt weighted towards active compounds, which were near 0.63% of everything screened.
SMILES,IDE act,TRPML3 agonist,IDE cell inh,TRPN1 ag,IDE cell inh cf,HEK cytotox
COc1cc(/C=C/c2nc3ccccc3s2)cc(OC)c1O,-,-,141.7,-,102.8,-
OCC[n+]1ccc(/C=C/c2c[nH]c3ccccc23)cc1,-,-,24.4,-,39.2,56.8
CC(=O)Oc1ccc(Cl)cc1/C=C/c1ccc2ccccc2n1,-,-,-,-,.,.
O=C(NN1C(=O)/C(=C/c2ccc(O)cc2)SC1=S)c1ccccc1O,-,.,102.8,.,120.4,-
CCCNC(=S)N1CCN(c2nc(-c3ccc(C)cc3)cs2)CC1,-,.,-,.,.,.
COc1cc2oc3ccccc3c2cc1N(CC(=O)N(C)C)S(=O)(=O)c1ccc(C)cc1,-,-,-,-,.,.
N#Cc1cc(C(=O)c2ccccc2O)cn(-c2nccs2)c1=O,-,33.6,38.5,47.0,61.4,-
CCCCCc1cc(O)c2c(C)cc(=O)oc2c1,-,-,-,-,.,.
CC(C)C[C@@H](C(=O)O)N(Cc1cccc(CN([C@@H](CC(C)C)C(=O)O)S(C)(=O)=O)c1)S(C)(=O)=O,-,.,-,.,.,.
O=C(Nc1cccc(-n2cnnn2)c1)c1cccc(Cl)c1,-,.,18,.,-,-
COc1cc(C(=O)N2CCN(C(=O)C3COc4ccccc4O3)CC2)cc(OC)c1OC (configuration not stated),-,.,23.0,.,-,-
CCOC(=O)C1=C(C)N(CC(C)C)C(=O)C1,-,-,-,-,.,.
CC1CCN(c2ccc3c(c2)S(=O)(=O)c2cccc(C(=O)NC[C@@H]4CCCO4)c2C3=O)CC1,-,.,22,.,21,26
